In ChEMBL document CHEMBL1137681, “Design, synthesis and characterization of N9/N7-substituted 6-aminopurines as VEGF-R and EGF-R inhibitors” (Eur J Med Chem, 2009):
The source made the active and inactive calls. The rule behind the calls is not given here.

Experiments:
[1] = target: T1, Serine/threonine-protein kinase PLK4 (Homo sapiens) (UniProt O00444); assay: Inhibition of SAK up to 100 uM
T1 sequence (whole entry): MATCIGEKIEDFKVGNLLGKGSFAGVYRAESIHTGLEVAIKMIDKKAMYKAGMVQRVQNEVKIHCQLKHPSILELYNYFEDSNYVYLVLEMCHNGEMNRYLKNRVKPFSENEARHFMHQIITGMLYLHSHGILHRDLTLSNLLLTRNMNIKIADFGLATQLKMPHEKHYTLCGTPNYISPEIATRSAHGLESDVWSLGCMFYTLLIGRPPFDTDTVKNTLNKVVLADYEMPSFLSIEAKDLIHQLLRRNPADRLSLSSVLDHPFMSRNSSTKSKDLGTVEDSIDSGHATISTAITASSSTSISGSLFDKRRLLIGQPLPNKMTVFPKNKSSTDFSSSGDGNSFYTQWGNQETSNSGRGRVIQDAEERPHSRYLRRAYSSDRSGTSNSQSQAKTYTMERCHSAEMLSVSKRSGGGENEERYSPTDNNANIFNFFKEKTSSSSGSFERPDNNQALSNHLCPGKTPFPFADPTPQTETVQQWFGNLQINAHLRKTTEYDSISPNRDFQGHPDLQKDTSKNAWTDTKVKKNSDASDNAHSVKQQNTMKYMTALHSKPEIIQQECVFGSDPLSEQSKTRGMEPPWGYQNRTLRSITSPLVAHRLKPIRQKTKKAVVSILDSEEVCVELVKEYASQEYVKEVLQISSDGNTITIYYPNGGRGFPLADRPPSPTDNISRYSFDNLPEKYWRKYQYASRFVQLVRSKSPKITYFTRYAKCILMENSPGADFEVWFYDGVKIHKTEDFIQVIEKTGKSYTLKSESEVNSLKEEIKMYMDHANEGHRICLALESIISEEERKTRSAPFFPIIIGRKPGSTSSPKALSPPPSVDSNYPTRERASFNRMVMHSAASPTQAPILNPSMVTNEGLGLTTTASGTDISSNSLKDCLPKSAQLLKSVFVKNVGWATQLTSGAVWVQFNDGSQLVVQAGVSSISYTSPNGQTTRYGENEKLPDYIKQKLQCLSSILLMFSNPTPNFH

[2] = target: Vascular endothelial growth factor receptor 2 (Homo sapiens, UniProt P35968); assay: Inhibition of VEGFR2
[3] = target: Hepatocyte growth factor receptor (Homo sapiens) (UniProt P08581); assay: Inhibition of MET up to 100 uM
Sequence of Hepatocyte growth factor receptor (Homo sapiens) (P08581 whole entry): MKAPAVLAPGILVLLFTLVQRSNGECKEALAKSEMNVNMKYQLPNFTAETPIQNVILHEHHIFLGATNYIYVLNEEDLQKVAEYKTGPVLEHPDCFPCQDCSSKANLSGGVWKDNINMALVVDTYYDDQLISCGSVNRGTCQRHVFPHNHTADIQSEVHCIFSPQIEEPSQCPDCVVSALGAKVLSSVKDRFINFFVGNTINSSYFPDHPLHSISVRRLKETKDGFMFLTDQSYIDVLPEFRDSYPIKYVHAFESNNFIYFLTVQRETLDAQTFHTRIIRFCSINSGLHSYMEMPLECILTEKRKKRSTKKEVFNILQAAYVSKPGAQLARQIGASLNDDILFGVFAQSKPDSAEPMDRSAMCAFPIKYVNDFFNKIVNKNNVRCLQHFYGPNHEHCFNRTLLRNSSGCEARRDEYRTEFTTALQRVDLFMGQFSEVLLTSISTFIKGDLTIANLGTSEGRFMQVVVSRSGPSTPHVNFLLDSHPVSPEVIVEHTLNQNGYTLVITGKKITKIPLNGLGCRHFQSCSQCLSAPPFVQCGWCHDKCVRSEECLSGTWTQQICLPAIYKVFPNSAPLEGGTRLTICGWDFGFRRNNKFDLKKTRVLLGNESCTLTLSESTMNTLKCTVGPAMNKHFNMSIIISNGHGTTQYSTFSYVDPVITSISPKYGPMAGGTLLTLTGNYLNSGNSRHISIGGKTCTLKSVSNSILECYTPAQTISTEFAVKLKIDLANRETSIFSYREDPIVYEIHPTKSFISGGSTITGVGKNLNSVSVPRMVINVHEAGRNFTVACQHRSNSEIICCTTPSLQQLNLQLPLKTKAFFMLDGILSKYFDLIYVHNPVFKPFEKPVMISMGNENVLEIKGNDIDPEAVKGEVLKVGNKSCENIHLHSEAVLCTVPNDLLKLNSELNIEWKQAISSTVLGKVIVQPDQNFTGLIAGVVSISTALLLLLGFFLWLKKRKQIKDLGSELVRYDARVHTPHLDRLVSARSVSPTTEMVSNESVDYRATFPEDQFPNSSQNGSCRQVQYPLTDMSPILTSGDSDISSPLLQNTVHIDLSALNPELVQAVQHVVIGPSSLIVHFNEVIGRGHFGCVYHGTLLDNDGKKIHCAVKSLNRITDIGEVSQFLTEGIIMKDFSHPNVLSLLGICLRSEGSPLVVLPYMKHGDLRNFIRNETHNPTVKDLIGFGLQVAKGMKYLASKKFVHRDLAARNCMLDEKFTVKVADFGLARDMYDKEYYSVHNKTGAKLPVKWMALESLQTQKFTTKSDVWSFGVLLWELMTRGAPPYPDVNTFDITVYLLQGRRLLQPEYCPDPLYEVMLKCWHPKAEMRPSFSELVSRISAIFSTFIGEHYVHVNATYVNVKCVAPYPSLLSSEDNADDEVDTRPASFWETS

[4] = target: Mitogen-activated protein kinase kinase kinase 8 (Homo sapiens) (UniProt P41279); assay: Inhibition of COT
Sequence of Mitogen-activated protein kinase kinase kinase 8 (Homo sapiens) (P41279 whole entry): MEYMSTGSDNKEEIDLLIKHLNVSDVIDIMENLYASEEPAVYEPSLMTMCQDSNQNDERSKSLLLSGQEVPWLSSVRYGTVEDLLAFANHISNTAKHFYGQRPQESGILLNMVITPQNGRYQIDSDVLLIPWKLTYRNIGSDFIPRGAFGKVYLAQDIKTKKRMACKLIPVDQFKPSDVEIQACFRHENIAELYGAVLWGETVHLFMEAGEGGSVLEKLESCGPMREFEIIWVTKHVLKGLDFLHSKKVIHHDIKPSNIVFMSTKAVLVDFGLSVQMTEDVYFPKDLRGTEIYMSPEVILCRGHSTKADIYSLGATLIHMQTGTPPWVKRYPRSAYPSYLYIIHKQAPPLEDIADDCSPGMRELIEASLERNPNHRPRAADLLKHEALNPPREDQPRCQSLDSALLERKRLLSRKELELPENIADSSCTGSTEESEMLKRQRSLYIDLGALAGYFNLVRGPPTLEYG

[5] = target: Platelet-derived growth factor receptor beta (Homo sapiens) (UniProt P09619); assay: Inhibition of PDGFRbeta up to 100 uM
Sequence of Platelet-derived growth factor receptor beta (Homo sapiens) (P09619 whole entry): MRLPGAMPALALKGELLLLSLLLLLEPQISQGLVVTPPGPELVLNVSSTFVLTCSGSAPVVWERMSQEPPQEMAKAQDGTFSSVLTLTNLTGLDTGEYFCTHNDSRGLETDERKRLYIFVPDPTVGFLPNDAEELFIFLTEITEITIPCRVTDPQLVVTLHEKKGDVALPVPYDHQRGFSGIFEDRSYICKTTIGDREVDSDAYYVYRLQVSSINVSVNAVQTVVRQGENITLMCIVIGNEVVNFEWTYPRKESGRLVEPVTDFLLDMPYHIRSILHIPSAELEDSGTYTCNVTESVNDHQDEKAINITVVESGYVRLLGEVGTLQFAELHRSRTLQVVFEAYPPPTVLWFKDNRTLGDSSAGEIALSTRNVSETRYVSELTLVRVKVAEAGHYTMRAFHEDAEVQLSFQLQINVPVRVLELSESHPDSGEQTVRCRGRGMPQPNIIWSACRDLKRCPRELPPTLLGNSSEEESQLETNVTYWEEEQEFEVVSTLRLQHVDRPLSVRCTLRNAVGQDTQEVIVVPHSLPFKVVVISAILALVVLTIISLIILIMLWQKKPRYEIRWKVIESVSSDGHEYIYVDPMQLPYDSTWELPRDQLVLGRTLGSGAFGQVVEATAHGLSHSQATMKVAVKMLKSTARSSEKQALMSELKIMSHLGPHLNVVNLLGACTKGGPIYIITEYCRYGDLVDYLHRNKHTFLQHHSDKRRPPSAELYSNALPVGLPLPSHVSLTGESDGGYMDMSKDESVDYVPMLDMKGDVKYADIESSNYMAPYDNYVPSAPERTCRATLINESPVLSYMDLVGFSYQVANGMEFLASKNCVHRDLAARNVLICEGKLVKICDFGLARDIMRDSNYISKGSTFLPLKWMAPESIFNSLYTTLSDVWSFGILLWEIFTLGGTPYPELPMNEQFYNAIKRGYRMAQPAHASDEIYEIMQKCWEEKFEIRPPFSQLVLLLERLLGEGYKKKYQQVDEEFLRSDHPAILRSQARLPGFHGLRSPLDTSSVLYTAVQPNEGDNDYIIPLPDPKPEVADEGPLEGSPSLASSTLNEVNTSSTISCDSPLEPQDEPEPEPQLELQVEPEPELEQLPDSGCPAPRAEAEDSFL

[6] = target: Cyclin-dependent kinase 2 (Homo sapiens) (UniProt P24941); assay: Inhibition of CDK2/cyclin A up to 100 uM
Outline: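 Buffer was HEPES-NaOH pH 7.5 with MgCl2/MnCl2, vanadate, DTT, PEG20000 and 1% DMSO. Run 80 min at 30 °C, H3PO4 stop, NaCl wash, scintillation read-out. IC50 from 10 concentrations, singlicate.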

[7] = target: T2, Ephrin type-B receptor 4 (Homo sapiens) (UniProt P54760); assay: Inhibition of EPHB4 up to 100 uM
T2 sequence (whole entry): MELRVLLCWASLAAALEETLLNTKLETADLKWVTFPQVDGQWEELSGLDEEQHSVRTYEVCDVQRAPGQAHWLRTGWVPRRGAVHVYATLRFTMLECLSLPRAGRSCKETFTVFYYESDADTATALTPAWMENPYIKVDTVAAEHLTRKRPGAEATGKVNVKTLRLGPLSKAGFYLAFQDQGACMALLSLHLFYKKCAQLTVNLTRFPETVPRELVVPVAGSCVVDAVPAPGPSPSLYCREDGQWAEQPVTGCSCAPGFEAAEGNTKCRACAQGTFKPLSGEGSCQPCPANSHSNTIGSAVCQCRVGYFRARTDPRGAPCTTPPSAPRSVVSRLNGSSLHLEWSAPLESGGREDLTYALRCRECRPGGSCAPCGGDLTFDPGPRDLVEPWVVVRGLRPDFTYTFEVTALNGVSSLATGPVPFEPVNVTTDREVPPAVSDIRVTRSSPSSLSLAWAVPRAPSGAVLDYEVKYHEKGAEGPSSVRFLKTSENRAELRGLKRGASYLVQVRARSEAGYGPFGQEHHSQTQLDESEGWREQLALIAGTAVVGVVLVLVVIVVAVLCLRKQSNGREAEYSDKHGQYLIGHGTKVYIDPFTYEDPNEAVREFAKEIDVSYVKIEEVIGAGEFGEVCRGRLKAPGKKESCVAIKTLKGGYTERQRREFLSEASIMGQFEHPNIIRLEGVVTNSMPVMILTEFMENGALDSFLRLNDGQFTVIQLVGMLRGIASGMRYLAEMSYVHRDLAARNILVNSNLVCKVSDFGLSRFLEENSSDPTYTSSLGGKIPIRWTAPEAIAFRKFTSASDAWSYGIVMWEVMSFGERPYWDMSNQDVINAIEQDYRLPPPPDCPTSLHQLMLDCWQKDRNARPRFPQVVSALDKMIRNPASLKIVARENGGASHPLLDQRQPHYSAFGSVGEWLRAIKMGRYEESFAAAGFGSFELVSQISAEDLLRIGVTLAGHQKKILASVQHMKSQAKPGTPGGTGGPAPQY
Outline: (§1)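 Buffer: HEPES-NaOH pH 7.5, Mg2+/Mn2+, vanadate, DTT, PEG20000, 1% DMSO. Incubated 30 °C for 80 min, stopped with 2% H3PO4, washed, and scintillation-counted. IC50 from 10 concentrations in singlicate.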

[8] = target: Epidermal growth factor receptor (Homo sapiens, UniProt P00533); assay: Inhibition of EGFR up to 100 uM; outline: as §1
[9] = target: Vascular endothelial growth factor receptor 3 (Homo sapiens, UniProt P35916); assay: Inhibition of VEGFR3
Sequence of Vascular endothelial growth factor receptor 3 (P35916 whole entry): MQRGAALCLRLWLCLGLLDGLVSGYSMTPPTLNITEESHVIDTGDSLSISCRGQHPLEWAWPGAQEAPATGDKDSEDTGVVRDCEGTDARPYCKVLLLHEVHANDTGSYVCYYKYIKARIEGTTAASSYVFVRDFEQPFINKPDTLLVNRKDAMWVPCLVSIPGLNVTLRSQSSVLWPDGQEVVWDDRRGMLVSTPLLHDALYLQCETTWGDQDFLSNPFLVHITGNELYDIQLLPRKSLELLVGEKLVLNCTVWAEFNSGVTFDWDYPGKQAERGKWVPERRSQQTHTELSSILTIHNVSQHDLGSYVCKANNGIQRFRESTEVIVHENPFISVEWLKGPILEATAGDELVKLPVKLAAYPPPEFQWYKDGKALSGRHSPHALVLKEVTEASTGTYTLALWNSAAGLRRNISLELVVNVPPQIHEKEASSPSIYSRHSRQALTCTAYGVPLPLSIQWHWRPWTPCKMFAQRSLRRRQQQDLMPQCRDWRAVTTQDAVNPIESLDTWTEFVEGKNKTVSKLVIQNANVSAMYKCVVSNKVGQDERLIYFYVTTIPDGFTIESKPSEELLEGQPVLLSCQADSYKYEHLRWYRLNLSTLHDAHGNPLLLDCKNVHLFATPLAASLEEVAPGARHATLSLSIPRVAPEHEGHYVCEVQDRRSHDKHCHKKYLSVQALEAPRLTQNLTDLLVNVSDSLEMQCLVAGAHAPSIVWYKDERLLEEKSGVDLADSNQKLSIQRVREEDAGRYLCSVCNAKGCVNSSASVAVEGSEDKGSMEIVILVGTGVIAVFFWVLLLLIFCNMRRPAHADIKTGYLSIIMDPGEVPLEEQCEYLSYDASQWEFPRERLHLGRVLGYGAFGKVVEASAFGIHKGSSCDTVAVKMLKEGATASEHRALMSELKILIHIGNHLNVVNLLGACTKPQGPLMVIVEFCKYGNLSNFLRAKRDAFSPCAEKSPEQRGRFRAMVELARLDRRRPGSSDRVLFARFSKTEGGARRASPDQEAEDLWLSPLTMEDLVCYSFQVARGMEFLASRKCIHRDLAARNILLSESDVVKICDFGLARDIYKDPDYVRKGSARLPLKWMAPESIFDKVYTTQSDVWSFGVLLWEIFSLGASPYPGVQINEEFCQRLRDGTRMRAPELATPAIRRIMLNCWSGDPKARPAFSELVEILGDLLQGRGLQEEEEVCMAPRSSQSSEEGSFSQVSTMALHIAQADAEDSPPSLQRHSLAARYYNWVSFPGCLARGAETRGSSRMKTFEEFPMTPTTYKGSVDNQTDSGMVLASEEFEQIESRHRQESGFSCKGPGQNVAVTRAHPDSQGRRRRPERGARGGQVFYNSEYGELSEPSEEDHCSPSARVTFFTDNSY

[10] = target: Inhibitor of nuclear factor kappa-B kinase subunit beta (Homo sapiens) (UniProt O14920); assay: Inhibition of IKKb at 10 uM
[11] = target: Serine/threonine-protein kinase Nek7 (Homo sapiens) (UniProt Q8TDX7); assay: Inhibition of NEK7 at 10 uM
Sequence of Serine/threonine-protein kinase Nek7 (Homo sapiens) (Q8TDX7 whole entry, looked up): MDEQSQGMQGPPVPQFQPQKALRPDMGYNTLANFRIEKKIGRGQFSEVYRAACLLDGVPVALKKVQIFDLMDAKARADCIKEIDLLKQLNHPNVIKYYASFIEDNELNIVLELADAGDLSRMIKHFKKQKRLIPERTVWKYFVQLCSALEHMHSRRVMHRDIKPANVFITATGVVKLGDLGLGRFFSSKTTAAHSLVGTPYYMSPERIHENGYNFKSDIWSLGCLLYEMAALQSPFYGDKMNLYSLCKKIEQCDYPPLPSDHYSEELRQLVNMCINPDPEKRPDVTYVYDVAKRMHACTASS

[12] = target: Ephrin type-A receptor 2 (Homo sapiens) (UniProt P29317); assay: Inhibition of human EPHA2 at 10 uM
[13] = target: MAP kinase-interacting serine/threonine-protein kinase 1 (Homo sapiens) (UniProt Q9BUB5); assay: Inhibition of MNK1 at 10 uM
Sequence of MAP kinase-interacting serine/threonine-protein kinase 1 (Homo sapiens) (Q9BUB5 whole entry, looked up): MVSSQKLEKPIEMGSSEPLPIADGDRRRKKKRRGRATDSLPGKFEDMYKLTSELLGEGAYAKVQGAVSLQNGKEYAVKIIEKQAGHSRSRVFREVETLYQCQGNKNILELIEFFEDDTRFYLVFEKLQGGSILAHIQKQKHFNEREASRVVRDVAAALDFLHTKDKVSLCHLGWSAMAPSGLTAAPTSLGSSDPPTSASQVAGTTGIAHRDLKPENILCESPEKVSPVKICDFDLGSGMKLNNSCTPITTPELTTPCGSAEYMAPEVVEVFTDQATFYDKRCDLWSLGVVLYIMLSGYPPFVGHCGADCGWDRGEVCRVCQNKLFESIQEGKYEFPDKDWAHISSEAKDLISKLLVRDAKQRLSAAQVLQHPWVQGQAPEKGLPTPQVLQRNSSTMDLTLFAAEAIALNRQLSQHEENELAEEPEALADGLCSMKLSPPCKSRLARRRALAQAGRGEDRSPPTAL

[14] = target: Mitogen-activated protein kinase 11 (Homo sapiens) (UniProt Q15759); assay: Inhibition of SAPK2b at 10 uM
[15] = target: MAP/microtubule affinity-regulating kinase 3 (Homo sapiens) (UniProt P27448); assay: Inhibition of human MARK3 at 10 uM
[16] = target: Eukaryotic elongation factor 2 kinase (Homo sapiens) (UniProt O00418); assay: Inhibition of human EF2K at 10 uM

SMILES: Nc1ncnc2ncn(CC(=O)c3ccccc3)c12
- inhibition [1]: inactive
- inhibition [2]: inactive
- inhibition [3]: inactive
- inhibition [4]: inactive
- inhibition [5]: inactive
- inhibition [6]: inactive
- inhibition [7]: inactive
- inhibition [8]: inactive

SMILES: Nc1ncnc2c1ncn2CC(=O)c1ccccc1
- inhibition [1]: inactive
- inhibition [3]: inactive
- inhibition [4]: inactive
- inhibition [5]: inactive
- inhibition [6]: inactive
- inhibition [7]: inactive
- inhibition [9]: inactive

SMILES: Nc1ncnc2c1ncn2CC(=O)c1ccccn1
- inhibition [1]: inactive
- inhibition [2]: inactive
- inhibition [3]: inactive
- inhibition [4]: inactive
- inhibition [5]: inactive
- inhibition [6]: inactive
- inhibition [7]: inactive
- inhibition [9]: inactive

SMILES: Nc1ncnc2c1ncn2CC(=O)c1cccnc1
- inhibition [1]: inactive
- IC50 [2]: 58 µM
- inhibition [3]: inactive
- inhibition [4]: inactive
- inhibition [5]: inactive
- inhibition [6]: inactive
- inhibition [7]: inactive
- inhibition [9]: inactive

SMILES: Nc1ncnc2ncn(CC(=O)c3c[nH]c4ccccc34)c12
- inhibition [1]: inactive
- IC50 [2]: 30 µM
- inhibition [3]: inactive
- inhibition [10]: inactive
- inhibition [11]: inactive
- inhibition [4]: inactive
- inhibition [5]: inactive
- inhibition [6]: inactive
- inhibition [12]: inactive
- inhibition [7]: inactive
- inhibition [13]: inactive
- inhibition [14]: inactive
- inhibition [9]: inactive
- inhibition [15]: inactive
- inhibition [16]: inactive

SMILES: COc1ncnc2ncn(CC(=O)c3ccccc3)c12
- inhibition [1]: inactive
- inhibition [2]: inactive
- inhibition [3]: inactive
- inhibition [4]: inactive
- inhibition [5]: inactive
- inhibition [6]: inactive
- inhibition [7]: inactive
- inhibition [9]: inactive

SMILES: Nc1ncnc2c1ncn2CC(=O)c1c[nH]c2ccccc12
- inhibition [1]: inactive
- IC50 [2]: 81 µM
- inhibition [3]: inactive
- inhibition [4]: inactive
- inhibition [5]: inactive
- inhibition [6]: inactive
- inhibition [7]: inactive
- inhibition [13]: 73%
- inhibition [9]: inactive

SMILES: CN(C)c1ncnc2c1ncn2CC(=O)c1c[nH]c2ccccc12
- inhibition [1]: inactive
- inhibition [2]: inactive
- inhibition [3]: inactive
- inhibition [4]: inactive
- inhibition [5]: inactive
- inhibition [6]: inactive
- inhibition [7]: inactive
- inhibition [9]: inactive

SMILES: COc1ncnc2c1ncn2CC(=O)c1ccccc1
- inhibition [1]: inactive
- IC50 [2]: 25 µM
- inhibition [3]: inactive
- inhibition [4]: inactive
- inhibition [5]: inactive
- inhibition [6]: inactive
- inhibition [7]: inactive
- IC50 [9]: 45 µM
